Screening data: PubChem BioAssay, Johns Hopkins Ion Channel Center
Compounds with a hit are over-represented: about 3.8% of the library has one in this group of screens.
hERG rescue – hERG rescue from dofetilide block, primary screen, cell-based, CHO-hERG, FluxOR thallium flux, dofetilide IC70. activation (rescue from dofetilide block), less the hit threshold, % at 10 µM. 0.51% of 310,000 active. AID 1511, 2009. dofetilide IC70 present;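 active = activation above the mean of controls blocked by dofetilide plus 5 SD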;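 note: thallium influx through hERG after potassium depolarization seen as dye fluorescence rise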
KCNQ1 act – potentiators or activators of KCNQ1 channel, primary screen, cell-based, thallium flux, high-throughput | CHO-K1 KCNQ1, thallium flux FluxOR fluorescence; stronger effect = higher value | Potassium voltage-gated channel subfamily KQT member 1 (Homo sapiens), P51787 | B-score at 10 µM | 0.35% of 310,000 active | AID 2648, 2010;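 active = fluorescence ratio B-score, a plate-corrected score, at least three library SD, with initial intensity B-score within 5 SD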
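Assay system: stable KCNQ1 CHO-K1 line; medium: assay buffer, equal DMSO in all wells; timing: 90 min dye loading and 20 min compound exposure, both at room temperature; technique: kinetic FluxOR thallium fluorescence, 10-s 1-Hz baseline, 110-s post-stimulus read; read-out basis: B score of baseline-normalized fluorescence ratio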
KCNQ1 inh – inhibitors of human KCNQ1 channel, primary screen, cell-based, thallium flux, high-throughput. AID 2642, 2010. 1.3% of 310,000 active. CHO-K1 KCNQ1, FluxOR thallium flux fluorescence; stronger effect = higher value. B-score at 10 µM;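 active = compounds whose thallium flux B-score, printed positive for inhibition, exceeds three library SD while starting fluorescence stays within three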;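 note: channel opened by potassium depolarization with thallium stimulus after 20 min compound exposure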
Kir21 inh – inhibitors of mouse Kir2.1 inward-rectifier potassium channel; HEK293-Kir2.1, FluxOR thallium flux fluorescence; stronger effect = lower value; 0.85% of 310,000 active; B-score at 10 µM; AID 1672, 2009;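 active = fluorescence ratio B-score at or below minus 3 SD of library scores, with starting-brightness B-score within 2 SD, cut at about -4.2 in these data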;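 note: channel flux triggered by added potassium and thallium sulfate stimulus; B-score of peak minus minimum fluorescence over baseline after thallium stimulus; more negative B-score means stronger Kir2.1 block with less thallium influx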
Target sequence (P35561 whole entry, looked up): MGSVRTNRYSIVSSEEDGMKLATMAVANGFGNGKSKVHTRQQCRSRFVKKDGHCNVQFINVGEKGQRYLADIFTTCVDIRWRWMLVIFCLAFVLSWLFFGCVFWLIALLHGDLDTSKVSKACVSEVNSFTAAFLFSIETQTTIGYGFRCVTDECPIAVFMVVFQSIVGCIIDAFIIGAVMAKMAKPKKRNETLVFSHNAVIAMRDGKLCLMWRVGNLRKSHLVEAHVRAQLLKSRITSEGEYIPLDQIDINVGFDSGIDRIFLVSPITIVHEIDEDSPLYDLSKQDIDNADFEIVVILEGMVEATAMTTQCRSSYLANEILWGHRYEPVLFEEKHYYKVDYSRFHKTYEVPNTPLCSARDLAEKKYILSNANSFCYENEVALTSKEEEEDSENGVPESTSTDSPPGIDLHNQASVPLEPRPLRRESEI
KCNK3 inh – human KCNK3 channel inhibitors, primary screen, CHO cells, FluxOR thallium flux, B-score. AID 602410, 2012. 0.84% of 340,000 active. Potassium channel subfamily K member 3 (Homo sapiens), O14649. B-score at 10 µM. FluxOR fluorescence; stronger effect = lower value;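 active = B-score under library mean minus 4 SD, starting fluorescence ratio at most library mean plus 5 SD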;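 note: more negative B-score means stronger inhibition of thallium flux through KCNK3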
KCNK9 block – KCNK9 potassium channel inhibitors, primary screen, HEK293 cells, thallium flux. Potassium channel subfamily K member 9 (Homo sapiens), Q9NPC2. FluxOR thallium flux fluorescence; stronger effect = lower value. B-score at 10 µM. 1.2% of 310,000 active;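 active = ratio B-score over 3 SD below the library mean, with starting fluorescence within 5 SD of its mean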;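 note: negative B-score means less thallium flux so channel inhibition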
Active calls of the source: *; i = inactive; · = not tested or not shown.

SMILES	hERG rescue	KCNQ1 act	KCNQ1 inh	Kir21 inh	KCNK3 inh	KCNK9 block
O=C(CCNC(=O)c1ccco1)Nc1ccccc1N1CCOCC1	-4	i	i	0.04	i	i
Cc1ccc(CN2CCSc3ccc(C(=O)NCC4CCCO4)cc32)cc1 (configuration not stated)	-6	i	i	-0.03	i	i
CC(NC(=O)C12CC3CC(CC(O)(C3)C1)C2)c1ccc(Cl)cc1Cl (configuration not stated)	-6	i	i	0.45	i	i
CC(C)(C)S(=O)(=O)N1C[C@@H]2CC/C=C\C/C(c3ccccc3)=C\2[C@H]1CCO	·	·	·	·	i	·
Cc1ccc(N(C)S(=O)(=O)c2ccc(-c3cc(C)no3)s2)cc1	-6	i	i	-1.1	i	i
N#Cc1ccccc1S(=O)(=O)N1CCN(C(=O)c2cccc(S(=O)(=O)N3CCCC3)c2)CC1	·	·	·	·	i	·
COc1ccccc1N=Cc1c(C)[nH]n(-c2ccc(C)cc2C)c1=O	-21	i	i	-0.59	i	i
CCN(c1ccccc1)S(=O)(=O)c1ccc(Cl)nc1	-13	i	i	-4.3*	i	i
COc1cc(NC(=S)NCCC(c2ccccc2)c2ccccc2)cc(OC)c1	-10	i	6*	0.69	i	i
O=C(OCc1c(Cl)nc2sccn12)c1cc2c(s1)CCCC2	-8	i	i	-0.78	i	i
COCCOC(=O)C1=C(C)N=C2SCCC(=O)N2C1c1ccc(C(=O)OC)cc1 (configuration not stated)	-3	i	i	1.1	i	i
CCOC(=O)N1CCC(NC(=O)CSCc2nc(-c3ccccc3Cl)oc2C)CC1	-3	i	i	0.1	i	i
COc1ccc(NC(=O)N2CCN(c3cccc(C(F)(F)F)c3)CC2)cc1OC	-11	i	i	-1.4	i	i
Cc1ccc(-n2nc(C(=O)O)c(O)cc2=O)cc1	-8	i	i	-1.6	i	i
CN(Cc1ccccc1)C1=CC(=[N+]2CCCC2)CC(C)(C)C1	-23	i	10*	0.51	i	i
CN(C)CCC(O)(c1ccccc1)c1ccccc1Cl (configuration not stated)	·	·	·	·	i	·
O=c1[nH]c(CN2CCN(c3ncccn3)CC2)nc2c(Br)cc(Br)cc12	-16	i	i	0.58	i	-7.5*
CCOC(=O)c1cc2c(=O)n3cccc(C)c3nc2n(Cc2ccco2)c1=NC(=O)c1cccnc1	·	·	·	·	i	·
COc1ccc(/C(N)=N/OC(=O)c2ccc3c(c2)OCO3)cc1OC	5.9*	i	i	1.5	i	i
c1csc(COc2ccccc2CNC2CCCCC2)c1	-6	i	i	-4.2*	i	i
CN1CCN(c2ccc(NC(=O)c3ccc(Cl)cc3)cn2)CC1	7.8*	i	i	1.3	i	i
Cc1c(C)n(Cc2ccc(F)cc2)c2ccc(C(=O)N3CCN(c4ccccn4)CC3)cc12	-9	i	6*	0.03	i	i
Cc1nn(C)c(C(=O)NC(=S)Nc2ccccc2Br)c1Cl	17*	22*	i	-0.23	i	i
CCc1ccc(C2C(C#N)=C(N)C(C#N)(C#N)C3=CCC(C(C)(C)C)CC32)cc1 (configuration not stated)	-20	i	i	-6.6*	i	i
CC(=O)OC(C(=O)NCS(=O)(=O)c1ccc(C)cc1)c1cccnc1 (configuration not stated)	4.8*	i	i	1.1	i	i
SMILES	hERG rescue	KCNQ1 act	KCNQ1 inh	Kir21 inh	KCNK3 inh	KCNK9 block
CCOC(=O)c1c2c3c(c(Cl)ccc3[nH]c1=O)C(=O)c1ccccc1-2	-2	i	i	-0.21	i	i
O=C(Nc1cccc(-c2nnc(-c3ccccc3)o2)c1)c1ccco1	-4	i	i	1.1	i	i
CCCN(CC1CC1)C(=S)Nc1ccccc1F	11*	i	i	-0.05	i	i
CC12CCC3c4ccc(O)cc4CCC3C1CCC2=O (configuration not stated)	·	·	·	·	i	·
CCOC(=O)c1nnn(-c2nonc2N)c1-c1ccccc1Cl	-13	i	i	-4.9*	i	i
COc1ccc(OC)c(S(=O)(=O)NCc2csc(-c3ccccc3)n2)c1	-6	i	i	-4.2*	i	i
O=C(Nc1cccc(NC(=O)c2ccccc2[N+](=O)[O-])n1)c1ccccc1[N+](=O)[O-]	-12	i	i	-2	-9.5*	i
CCc1ccc(/C=N/NC(=O)c2cc(-c3ccccc3OC)nc3ccccc23)s1	-10	i	6*	-1.2	i	i
CCOC(=O)c1c(NC(=O)CSc2nc3cccnc3n2C)sc(C(C)=O)c1C	-5	i	i	-0.5	-10*	i
CC1CCC(C(C)C)C(=O)/C1=C/c1ccc(N)cc1 (configuration not stated)	-7	i	i	-0.02	i	i
Cc1ccc(C(=O)/C=C/Nc2cccc([N+](=O)[O-])c2)o1	-9	i	i	0.84	i	i
COc1ccc(C(=O)N/C(=C\c2cn(C)c3ccccc23)C(=O)NCCCN2CCOCC2)cc1OC	-4	i	i	0.4	i	i
Cc1ccc(CN2CCC(C(=O)Nc3ccc(Oc4cccnc4)cc3)CC2)cc1	-9	i	i	-4.8*	i	i
O=C1C(=O)N(CCN2CCOCC2)C(c2ccc(Cl)cc2)/C1=C(/O)c1ccc(S(=O)(=O)N2CCOCC2)cc1 (configuration not stated)	-5	i	i	-1.3	i	i
CC1=C(C(=O)Nc2ccccc2)C(c2ccco2)C(C#N)=C(SCC(=O)Nc2cccc(C)c2C)N1 (configuration not stated)	-7	i	i	0.17	i	i
CCc1c(C)sc(NC(=O)c2cccs2)c1C(=O)OC(C)C	-10	i	i	0.09	i	-6.6*
Fc1ccc(C2CC(c3ccco3)=NN2c2ccccc2)cc1 (configuration not stated)	-17	i	7*	0.58	i	-7.9*
CCOc1cc(C)c(Cl)cc1S(=O)(=O)N1CCCC1	-10	i	i	-5.5*	i	i
Cc1ccc(C)c(CSCc2nc3ccccc3[nH]2)c1	-8	i	i	-8.4*	i	i
COC(=O)c1ccccc1NC(=O)COC(=O)c1ccccc1N=Nc1ccc(N(C)C)cc1	-4	i	i	-0.72	i	i
COc1ccc(NC(=S)Nc2ccccn2)c(OC)c1	5.2*	i	i	-1.7	i	i
CC1Oc2ccccc2N(CC(=O)NCCN2CCOCC2)C1=O (configuration not stated)	-1	i	i	0.11	i	i
